PubChem BioAssay
Records with an inconclusive call do not appear.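 The calls were made as follows, unless noted: active = RAM network inhibition above 8.4% in each of two replicates, 3 SD over the compound average; inconclusive = above 8.4% inhibition in only one replicate; inactive = 8.4% inhibition or less in each replicate.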

Legend:
[1] = OD615 S. cerevisiae growth inhibition, permissive medium, pilot counter-assay, permissive growth control for S. cerevisiae lifespan shortening project (AID 705;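 active = growth inhibition above 25% in both replicates, a cutoff set 3 SD above the mean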); settings: OD615, 24 h, at 10 µM, active compounds read high
Procedure, shortened: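 System: S. cerevisiae with engineered DeaD lifespan system / Measured by: absorbance (optical density) at 615 nm / Read-out: reduction in yeast growth (OD615) / Times: 4 h cell pre-growth, 24 h exposure at 30 °C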

[2] = Restrictive medium S. cerevisiae growth inhibition, OD615, pilot screen of yeast lifespan reduction project, restrictive growth control (AID 706;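 active = growth inhibition above a set limit, 3 SD over mean compound inhibition, in both replicates, cut at about 43% in these data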;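 also: modified DeaD lifespan yeast strain shifted to restrictive glucose medium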); settings: OD615, 48 h, at 10 µM, active compounds read high
Procedure, shortened: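 System: Engineered S. cerevisiae DeaD strain | Buffer or medium: Glucose-based CSMM-D restrictive medium | Schedule: 4 h pre-incubation, 48 h exposure at 30 °C | Technique: Optical density at 615 nm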

[3] = viability gain of MRP-1-high H69AR cells under doxorubicin, pilot screen, MRP-1 activator project, CellTiter-Glo, duplicate (AID 807;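 active = viability increase at or above a cutoff of the median across tested compounds plus 3 SD, cut at about 8.5% in these data, passing the limit was not always enough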;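 also: compound pretreatment 18-22 h then 72 h combined with doxorubicin; 0% = doxorubicin alone and 100% = vehicle without doxorubicin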); settings: H69AR viability with doxorubicin, CellTiter-Glo luminescence; at 10 µM; active compounds read high
[4] = growth suppression of beta-catenin knockout HCT116, pilot screen, human colon tumor cells (AID 823;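 active = cell viability at or below a set limit in both duplicate runs, the limit being the all-compound median minus 4 SD, cut at about 23% in these data, passing the limit was not always enough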;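 also: 0% = wells killed by 20 µM Hyamine and 100% = untreated DMSO cell wells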); settings: CellTiter-Glo, 60 h, at 10 µM, active compounds read low
[5] = growth suppression of PTEN-deleted HCT116, pilot screen, cell-based, HCT116 clonal line, CellTiter-Glo (AID 824;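 active = viability at or below 27.92% in each of two runs, the all-compound median minus 4 SD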;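 also: 0% = 20 µM Hyamine control and 100% = vehicle cell control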); settings: 60 h, at 10 µM, active compounds read low
[6] = inhibitors of the yeast RAM network, pilot screen, dse1pr::URA3 reporter, 5-FOA selection (AID 869;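 active = inhibition over a set limit, the all-compound mean plus 3 SD, in both replicate runs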;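 also: 0% = DMSO wells with no growth and 100% = 10 µM 1-NA-PP1 with full growth; RAM network block rescues cells from 5-FOA so hits raise OD615 growth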); settings: S. cerevisiae dse1pr::URA3 5-FOA growth, OD615, 2 d; at 10 µM; active compounds read high; strain carries analog-sensitive mutant Cbk1 kinase
[7] = RAM signaling pathway blockade in yeast – S. cerevisiae, Pdr1DBD-CYC8 efflux-inhibited sensitized strain, primary screen (AID 1298);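 also: 0% = DMSO untreated cells without growth and 100% = 10 µM 1-NA-PP1 full growth; higher means more yeast growth rescued from 5-FOA killing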; settings: S. cerevisiae cbk1-as DSE1-URA3 strain, 5-FOA growth OD615, 2 d; at 50 µM; active compounds read high

CC(=O)NC(CCS(C)(=O)=O)C(=O)Nc1ccc(Cl)c(Cl)c1 (stereo not given)
inactive: growth inhibition [1] -4.26% | growth inhibition [2] -6.39% | viability increase [3] -1.98% | viability [4] 96.9% | viability [5] 89.6% | inhibition [6] 1.11% | RAM network inhibition [7] 1.53%

Cc1ccc(-c2nnc(SCC(=O)Nc3ccccc3F)o2)cc1
inactive: growth inhibition [1] -11.9% | growth inhibition [2] 2.46% | viability increase [3] -0.16% | viability [4] 41.8% | viability [5] 37.8% | inhibition [6] 4.38% | RAM network inhibition [7] 5.9%

C=CCn1c(CSc2nc3ccccc3s2)nnc1SCC(=O)NCc1ccco1
inactive: growth inhibition [1] 1.06% | growth inhibition [2] 30.4% | viability increase [3] -3.87% | viability [4] 96.6% | viability [5] 90.4% | inhibition [6] 0.105% | RAM network inhibition [7] 2.19%

Cn1cc(S(=O)(=O)CC(=O)Nc2ccc3c(c2)OCO3)c2ccccc21
inactive: growth inhibition [1] -1.92% | growth inhibition [2] 4.48% | viability increase [3] -2.54% | viability [4] 95.9% | viability [5] 92.1% | inhibition [6] 0.5% | RAM network inhibition [7] 5.14%

Cc1c(NC(=O)C2CCCN2S(=O)(=O)c2ccccc2)c(=O)n(-c2ccccc2)n1C (stereo not given)
inactive: growth inhibition [1] -8.82% | growth inhibition [2] -10.2% | viability increase [3] -1% | viability [4] 97.3% | viability [5] 107% | inhibition [6] 2.12% | RAM network inhibition [7] 0.05%

O=C(Cc1cccs1)NCCn1ccc2ccccc21
inactive: growth inhibition [1] -14.2% | growth inhibition [2] -11.5% | viability increase [3] -1.16% | viability [4] 90.3% | viability [5] 87.1% | inhibition [6] 0.32% | RAM network inhibition [7] 9.88%

CCCCCOC(=O)Cn1c(=O)oc2ccccc21
inactive: growth inhibition [1] -7.12% | growth inhibition [2] 4.42% | viability increase [3] -1.13% | viability [4] 90.3% | viability [5] 97.8% | inhibition [6] 0.385% | RAM network inhibition [7] 4.28%

Cc1cc(N2CCN(C(c3ccccc3)c3ccc(Cl)cc3)CC2)n2ncnc2n1 (stereo not given)
inactive: growth inhibition [1] -1.52% | growth inhibition [2] 7.98% | viability increase [3] -4.33% | viability [4] 66.1% | viability [5] 63.2% | inhibition [6] 0.13% | RAM network inhibition [7] 3.39%

COc1ccc(OC)c(-n2c(SCC(=O)Nc3cc(C)on3)nnc2-c2c[nH]c3ccccc23)c1
inactive: growth inhibition [1] -1.04% | growth inhibition [2] 6.54% | viability increase [3] -2.74% | viability [4] 79.2% | viability [5] 78.8% | inhibition [6] 1.31% | RAM network inhibition [7] 1.29%

Cc1csc2ncc(C(=O)Nc3ccc(C(F)(F)F)cc3)c(=O)n12
inactive: growth inhibition [1] -10.2% | growth inhibition [2] -17.2% | viability increase [3] -2.44% | viability [4] 84.8% | viability [5] 85.8% | inhibition [6] 3.73% | RAM network inhibition [7] 3.03%

COc1ccc(C2CC(c3c(Cl)cccc3Cl)n3nc(N)nc3N2)cc1 (stereo not given)
inactive: growth inhibition [1] -6.17% | growth inhibition [2] 5.1% | viability increase [3] -1.64% | viability [4] 95.3% | viability [5] 88.1% | inhibition [6] 2.57% | RAM network inhibition [7] 6.67%

COc1ccc(NC(=O)Nc2ccc(OCC(=O)N3CCOCC3)cc2)cc1OC
inactive: growth inhibition [1] -13% | growth inhibition [2] -1.38% | viability increase [3] -2.34% | viability [4] 88.4% | viability [5] 90.5% | inhibition [6] 0.595% | RAM network inhibition [7] 0.11%

COc1ccc(-c2nc(CSCC(=O)N3CCC(C(N)=O)CC3)c(C)o2)cc1OC
inactive: growth inhibition [1] -2.87% | growth inhibition [2] 9.12% | viability increase [3] -0.52% | viability [4] 106% | viability [5] 98.3% | inhibition [6] 0.78% | RAM network inhibition [7] -0.72%

COC(=O)c1cc(COc2ccc3oc(C)c(C(=O)OC)c3c2)c(C)o1
inactive: growth inhibition [1] 4.47% | growth inhibition [2] -14.8% | viability increase [3] 0.77% | viability [4] 74.4% | viability [5] 74.5% | inhibition [6] 2.19% | RAM network inhibition [7] 3.15%

c1ccc(-c2cnnc(N3CCCCC3)n2)cc1
inactive: growth inhibition [1] -4.88% | growth inhibition [2] 8.84% | viability increase [3] -1.75% | viability [4] 102% | viability [5] 97.4% | inhibition [6] 0.13% | RAM network inhibition [7] 5.69%

CC(C)Cc1nc(C(N)=O)c2[nH]c(=O)n(-c3ccc(F)cc3)c2n1
inactive: growth inhibition [1] -21.3% | growth inhibition [2] -27.8% | viability increase [3] -2.13% | viability [4] 100% | viability [5] 91.2% | inhibition [6] 3.68% | RAM network inhibition [7] 8.63%

CCCS(=O)(=O)N1CCn2c(nc3ccccc32)C1
inactive: growth inhibition [1] 0.585% | growth inhibition [2] -2.62% | viability increase [3] -0.37% | viability [4] 106% | viability [5] 102% | inhibition [6] 2.19% | RAM network inhibition [7] 2.93%

Cn1c(C(=O)Nc2ccc3c(c2)OCCO3)cc2c(=O)n(C)c3ccccc3c21
inactive: growth inhibition [1] -14.2% | growth inhibition [2] -2.83% | viability increase [3] -7.31% | viability [4] 72.5% | viability [5] 64.3% | inhibition [6] 1.94% | RAM network inhibition [7] 4.95%

CCOc1ccc(-n2c(Cc3cc(=O)[nH]c(=O)[nH]3)nnc2SCC(=O)NC2CCCC2)cc1
inactive: growth inhibition [1] -1.49% | growth inhibition [2] 4.62% | viability increase [3] -0.16% | viability [4] 101% | viability [5] 100% | inhibition [6] -1.29% | RAM network inhibition [7] -0.37%

COc1ccc(NC(=O)[C@H](CCS(C)(=O)=O)N2Cc3ccccc3C2=O)c(OC)c1
inactive: growth inhibition [1] -0.525% | growth inhibition [2] -0.57% | viability increase [3] 0.69% | viability [4] 104% | viability [5] 100% | inhibition [6] 2.29% | RAM network inhibition [7] 1.93%

CC12CC(NC(=O)N1CCc1ccccc1)c1ccccc1O2 (stereo not given)
inactive: growth inhibition [1] -8.73% | growth inhibition [2] -25% | viability increase [3] -3.43% | viability [4] 74.9% | viability [5] 73.8% | inhibition [6] 1.45% | RAM network inhibition [7] 5.31%

N/C(CC(=O)Nc1cccc(C(F)(F)F)c1)=N/O
inactive: growth inhibition [1] -0.19% | growth inhibition [2] 2.58% | viability increase [3] -1.91% | viability [4] 96.5% | viability [5] 101% | inhibition [6] 1.16% | RAM network inhibition [7] 4.4%

CC(c1ccccc1)N1CNc2c(c(=O)n(C)c(=O)n2C)C1 (stereo not given)
inactive: growth inhibition [1] -8.04% | growth inhibition [2] 2.52% | viability increase [3] -1.82% | viability [4] 94.3% | viability [5] 92.2% | inhibition [6] 0.02% | RAM network inhibition [7] 0.77%

O=C(NC1CSC/C1=N\O)c1ccccc1 (stereo not given)
inactive: growth inhibition [1] -9.51% | growth inhibition [2] -1.84% | viability increase [3] -2.52% | viability [4] 103% | viability [5] 101% | inhibition [6] 1.17% | RAM network inhibition [7] 1.84%

CC(=O)c1ccc2c3c(ccc(O)c13)CC2
inactive: growth inhibition [1] -1.21% | growth inhibition [2] 7.16% | viability increase [3] -4.04% | viability [4] 97.2% | viability [5] 88% | inhibition [6] 1.52% | RAM network inhibition [7] 5.46%

CCOC(=O)CCSCC(=O)Nc1nnc(C)s1
inactive: growth inhibition [1] -1.14% | growth inhibition [2] -0.57% | viability increase [3] 0.86% | viability [4] 113% | viability [5] 100% | inhibition [6] 0.55% | RAM network inhibition [7] 3.07%

CCOC(=O)c1cc(-c2nnc(-c3ccc(Cl)cc3)o2)c(C)nc1C
inactive: growth inhibition [1] -16.3% | growth inhibition [2] -14.2% | viability increase [3] -0.9% | viability [4] 99.7% | viability [5] 93.6% | inhibition [6] 2.19% | RAM network inhibition [7] 2.13%

CCOC(=O)c1c(C)c(-c2ccccc2)n(CC(=O)N2CCCC2)c1C
inactive: growth inhibition [1] -8.25% | growth inhibition [2] -12.4% | viability increase [3] -3.38% | viability [4] 87.6% | viability [5] 92.3% | inhibition [6] 1.31% | RAM network inhibition [7] 2.73%

Cc1ccc(-c2nc3cnccn3c2Nc2ccccc2)o1
inactive: growth inhibition [1] 0.205% | growth inhibition [2] 14.9% | viability increase [3] -0.77% | viability [4] 91.2% | viability [5] 84.3% | inhibition [6] 0.995% | RAM network inhibition [7] 1.9%

CCCC(=O)N1CC(=O)Nc2ccc(F)cc2C1c1ccccc1 (stereo not given)
inactive: growth inhibition [1] -5.99% | growth inhibition [2] -15.7% | viability increase [3] -1.01% | viability [4] 111% | viability [5] 92.6% | inhibition [6] 3.18% | RAM network inhibition [7] 3.75%

CCOC1OC2C(CO)OC(n3cnc4c(N)ncnc43)C2O1 (stereo not given)
inactive: growth inhibition [1] 6.12% | growth inhibition [2] 10.6% | viability increase [3] 0.13% | viability [4] 95.1% | viability [5] 96.6% | inhibition [6] 1.5% | RAM network inhibition [7] 1.28%

CCc1ccc(S(=O)(=O)NCc2cn3c(C)csc3n2)s1
inactive: growth inhibition [1] 0.075% | growth inhibition [2] 5.25% | viability increase [3] -2.89% | viability [4] 102% | viability [5] 94.1% | inhibition [6] 0.37% | RAM network inhibition [7] 2.22%

CCOC(=O)c1cc2c(=O)n3ccccc3nc2n(CCCOC)c1=NC(=O)c1cccnc1
inactive: growth inhibition [1] -0.71% | growth inhibition [2] -4.29% | viability increase [3] -4.22% | viability [4] 112% | viability [5] 93.7% | inhibition [6] 0.775% | RAM network inhibition [7] 3.03%

CSc1nnc(Cn2c(=O)sc3ccccc32)n1-c1ccccc1
inactive: growth inhibition [1] -2.55% | growth inhibition [2] 3.38% | viability increase [3] -0.84% | viability [4] 104% | viability [5] 102% | inhibition [6] 2.03% | RAM network inhibition [7] 2.08%

CC(C)(Oc1ccc(Cl)cc1)C(=O)Nc1cccnc1
inactive: growth inhibition [1] -4.86% | growth inhibition [2] -6.65% | viability increase [3] -3.43% | viability [4] 92.6% | viability [5] 83.1% | inhibition [6] 0.405% | RAM network inhibition [7] 1.94%
